Data as given in article PMC6289621 (Biomaterials, 2018).
Like-named read-outs stand apart in the source and are kept apart here. One block for each molecule: values may come before it.

Tests used:
[1] = tested on: iPS12, KW01 and AD6 dhBMEC microvessels; test: Solute permeability of dhBMEC microvessels from other iPSC lines; details: day two, p > 0.05 for all comparisons
HUVEC microvessels = test: Solute permeability of HUVEC microvessels; type: in vitro ADME, human; details: for Permeability differences between day two, four and six: p > 0.05; for Permeability in HUVEC microvessels relative to BC1 dhBMEC microvessels: HUVEC vs BC1 dhBMEC
[2] = Solute permeability of HUVEC microvessels; type: in vitro ADME, human; details: human
BC1 dhBMEC microvessels [3] = test: Solute permeability of BC1 dhBMEC microvessels; type: in vitro ADME, human; details: for Permeability on days four and six compared with day two: p > 0.05
[4] = cited from earlier work
p-glycoprotein = details: healthy humans, continuous infusion of tariquidar ref 80; cited from earlier work
[5] = molecular target: P-glycoprotein (P-gp) in BC1 dhBMEC microvessels (Homo sapiens, UniProt P08183); test: Efflux inhibition in BC1 dhBMEC microvessels; type: cell-based
Chain of P-glycoprotein (P-gp) in BC1 dhBMEC microvessels (P08183 whole entry): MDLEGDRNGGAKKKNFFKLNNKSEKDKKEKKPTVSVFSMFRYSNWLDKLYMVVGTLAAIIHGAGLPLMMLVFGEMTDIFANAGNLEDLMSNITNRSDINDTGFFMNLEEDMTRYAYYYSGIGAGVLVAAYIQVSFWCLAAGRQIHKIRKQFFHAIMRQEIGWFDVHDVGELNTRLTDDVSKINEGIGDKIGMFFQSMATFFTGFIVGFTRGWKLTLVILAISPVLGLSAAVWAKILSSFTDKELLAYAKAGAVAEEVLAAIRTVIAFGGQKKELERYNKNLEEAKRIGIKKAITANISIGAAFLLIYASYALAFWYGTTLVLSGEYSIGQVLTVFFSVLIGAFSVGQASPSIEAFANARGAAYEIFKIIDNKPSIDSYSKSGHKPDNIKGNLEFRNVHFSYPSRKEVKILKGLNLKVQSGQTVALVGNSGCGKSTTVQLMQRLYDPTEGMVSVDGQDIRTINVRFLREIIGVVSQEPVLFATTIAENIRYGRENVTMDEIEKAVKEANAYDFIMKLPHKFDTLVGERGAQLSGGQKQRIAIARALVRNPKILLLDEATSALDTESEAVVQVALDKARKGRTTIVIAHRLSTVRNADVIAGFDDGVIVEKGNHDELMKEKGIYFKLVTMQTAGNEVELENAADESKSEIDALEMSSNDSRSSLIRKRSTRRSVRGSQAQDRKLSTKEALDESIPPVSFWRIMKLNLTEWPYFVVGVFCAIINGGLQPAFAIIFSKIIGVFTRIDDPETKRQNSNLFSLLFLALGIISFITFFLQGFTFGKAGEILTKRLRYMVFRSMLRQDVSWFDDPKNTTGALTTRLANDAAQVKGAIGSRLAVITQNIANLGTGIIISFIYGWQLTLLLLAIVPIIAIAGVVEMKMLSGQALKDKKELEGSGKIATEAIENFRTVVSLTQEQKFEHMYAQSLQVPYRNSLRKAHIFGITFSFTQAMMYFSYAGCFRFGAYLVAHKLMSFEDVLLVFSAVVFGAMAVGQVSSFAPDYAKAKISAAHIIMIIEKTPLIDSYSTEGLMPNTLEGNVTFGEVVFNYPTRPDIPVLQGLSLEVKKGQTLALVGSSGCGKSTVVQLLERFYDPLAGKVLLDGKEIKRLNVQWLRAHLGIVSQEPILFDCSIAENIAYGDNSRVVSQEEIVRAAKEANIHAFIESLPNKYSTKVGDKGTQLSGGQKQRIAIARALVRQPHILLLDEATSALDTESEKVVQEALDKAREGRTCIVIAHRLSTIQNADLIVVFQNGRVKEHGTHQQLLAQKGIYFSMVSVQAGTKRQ

[6] = tested on: iPS12, KW01 and AD6 dhBMEC microvessels
pial PCV microvessels = details: rat, not told; cited from earlier work
BC1 dhBMEC microvessels [7] = test: Cytokine activation: permeability, adhesion molecules and leukocyte adhesion; type: cell-based, human
Summary of the method: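 dhBMEC microvessels in collagen I channels, perfused at ~1 dyn cm⁻² with serum-free endothelial media plus 1% platelet-poor serum, with or without 10 ng mL⁻¹ TNFα for 12 h. […] ICAM-1/VCAM-1 by immunostaining; breakdown by phase contrast. Mean ± SEM.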

[8] = 12-hour perfusion of 2 μM tariquidar

Permeability differences between BC1, iPS12, KW01 and AD6 microvessels [1]: no statistically significant differences | Permeability differences between day two, four and six (HUVEC microvessels; HUVEC microvessels): no statistically significant differences | Permeability in HUVEC microvessels relative to BC1 dhBMEC microvessels (HUVEC microvessels): about 20 fold | Papp at 20 min, 5 μM [2]: 3 ×10⁻⁶ cm/s | Permeability on days four and six compared with day two (BC1 dhBMEC microvessels [3]; BC1 dhBMEC microvessels): remained stable
Molecule: COC(=O)c1ccccc1-c1c2ccc(=N)cc-2oc2cc(N)ccc12 [R123, Rhodamine 123]

Molecule: OC[C@@H](O)[C@@H](O)[C@H](O)[C@H](O)CO [mannitol, d-mannitol]
Solubility limit [4]: around 1.4 M

Disruptions in paracellular permeability [5, 8]: not observed | Increase in permeability of P-gp substrate Rhodamine 123 [5, 8]: two-fold | Effect on mitochondrial localization of R123 ([5]; tariquidar treated BC1 dhBMEC microvessels): no noticeable effect
Molecule: COc1cc2c(cc1OC)CN(CCc1ccc(NC(=O)c3cc(OC)c(OC)cc3NC(=O)c3cnc4ccccc4c3)cc1)CC2 [tariquidar]
Increase of verapamil distribution volume (p-glycoprotein): 2.73 fold | Cytotoxicity (barrier function and microvessel structure) ([5]; 12 hours of tariquidar exposure): did not result in apparent cytotoxicity

Permeability differences between BC1, iPS12, KW01 and AD6 microvessels [6]: no statistically significant differences | Mean permeability over six days (HUVEC microvessels; HUVEC microvessels): 3.90 ± 0.16 × 10^−6 cm s^−1 | PLY / PR123 (ratio of LY to R123 permeabilities) (HUVEC microvessels; HUVEC microvessels): ~ 1.3 | Permeability differences between day two, four and six (HUVEC microvessels; HUVEC microvessels): no statistically significant differences | Permeability in HUVEC microvessels relative to BC1 dhBMEC microvessels (HUVEC microvessels): more than 10 fold | Permeability (BC1 dhBMEC microvessels [3]; BC1 dhBMEC microvessels, day two): 2.50 ± 0.46 × 10^−7 cm s^−1 | Permeability, average value across all time points (BC1 dhBMEC microvessels [3]; BC1 dhBMEC microvessels, over six days (days two, four, six)): 2.84 ± 0.41 × 10^−7 cm s^−1 | Permeability on days four and six compared with day two (BC1 dhBMEC microvessels [3]; BC1 dhBMEC microvessels): did not increase | PLY / PR123 (ratio of LY to R123 permeabilities) (BC1 dhBMEC microvessels [3]; dhBMEC microvessels, untreated): ~ 1.9
Molecule: Lucifer yellow [LY]
Permeability in 15 μm pial PCV microvessels (pial PCV microvessels): 1 – 2 × 10^−7

Permeability of LY, R123 or 10 kDa dextran after TNFα compared to control (BC1 dhBMEC microvessels [7]; 10 ng mL^−1 TNFα, 12 hours, p > 0.05 for all comparisons): did not alter
Molecule: TNFα
Expression of adhesion molecules ICAM-1 and VCAM-1 (BC1 dhBMEC microvessels [7]; 10 ng mL^−1 TNFα, 12 hours, immunocytochemistry): upregulation | Time to macroscopic breakdown of microvessels (BC1 dhBMEC microvessels [7]; microvessels exposed to TNFα with adherent PBMCs): ≤ 24 h
